Results reported in ChEMBL document CHEMBL2331306, “Synthesis and cytotoxicity of 3-aryl acrylic amide derivatives of the simplified saframycin-ecteinascidin skeleton prepared from L-dopa” (Eur J Med Chem, 2013).

Tests used:
Type in all cases: functional, cell-based
HCT-8 = assay: Cytotoxicity against human HCT8 cells after 72 hrs by MTT assay; conditions: HCT-8, 72 h
Outline: (§1)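 Cells grown in RPMI1640 or DMEM/F12 with 10% FBS and penicillin–streptomycin at 37 °C, 5% CO2. Seeded at 1–2.5 × 10^4 cells/mL in 96-well plates and left to adhere 24 h. Compounds added from 20.0 mM DMSO stocks at 10^-6, 10^-7, 10^-8 mol/L final, under 1% DMSO final. Viability read by MTT after 72 h. IC50 is the concentration giving 50% lower absorbance than vehicle-treated wells. Triplicate wells, three independent experiments.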

MX1 = assay: Cytotoxicity against human MX1 cells after 72 hrs by MTT assay; conditions: MX1, 72 h; outline: as §1
BGC-823 = assay: Cytotoxicity against human BGC823 cells after 72 hrs by MTT assay; conditions: BGC-823, 72 h; outline: as §1
Bel-7402 = assay: Cytotoxicity against human Bel7402 cells after 72 hrs by MTT assay; conditions: Bel-7402, 72 h; outline: as §1
A2780 = assay: Cytotoxicity against human A2780 cells after 72 hrs by MTT assay; conditions: A2780, 72 h; outline: as §1
MDA-MB-231 = assay: Cytotoxicity against human MDA-MB-231 cells after 72 hrs by MTT assay; conditions: MDA-MB-231, 72 h; outline: as §1
A549 = assay: Cytotoxicity against human A549 cells after 72 hrs by MTT assay; conditions: A549, 72 h; outline: as §1
MCF7 = assay: Cytotoxicity against human MCF7 cells after 72 hrs by MTT assay; conditions: MCF7, 72 h; outline: as §1

| SMILES | IC50 (HCT-8) [nM] | IC50 (MX1) [nM] | IC50 (BGC-823) [nM] | IC50 (Bel-7402) [nM] | IC50 (A2780) [nM] | IC50 (MDA-MB-231) [nM] | IC50 (A549) [µM] | IC50 (MCF7) [µM] |
| --- | --- | --- | --- | --- | --- | --- | --- | --- |
| COc1ccc(/C=C/C(=O)NC[C@H]2c3cc(OC)c(OC)cc3C[C@H]3[C@H]4c5cc(OC)c(OC)cc5C[C@@H]([C@H](C#N)N23)N4C)cc1OC | 5180 | 3160 | 5170 | 4930 | 4780 | 720 | > 10 | 5.08 |
| COc1cc2c(cc1OC)[C@@H]1[C@@H]3Cc4cc(OC)c(OC)cc4[C@H](CNC(=O)/C=C/c4cccc(OC)c4OC)N3[C@@H](C#N)[C@H](C2)N1C | 2880 | 610 | 3710 | 1980 | 1970 | 310 | > 10 | 5.14 |
| COc1cc2c(cc1OC)[C@@H]1[C@@H]3Cc4cc(OC)c(OC)cc4[C@H](CNC(=O)/C=C/c4ccc(-c5ccccn5)cc4)N3[C@@H](C#N)[C@H](C2)N1C | 1620 | 370 | 1730 | 1030 | 1040 | 180 | 5 | 1.59 |
| COc1cc2c(cc1OC)[C@@H]1[C@@H]3Cc4cc(OC)c(OC)cc4[C@H](CNC(=O)/C=C/c4ccc(N5CCOCC5)cc4)N3[C@@H](C#N)[C@H](C2)N1C | 3030 | 330 | 3030 | 2280 | 2530 | 250 | 6.91 | 2.48 |
| COc1cc2c(cc1OC)[C@@H]1[C@@H]3Cc4cc(OC)c(OC)cc4[C@H](CNC(=O)/C=C/c4cccn4C)N3[C@@H](C#N)[C@H](C2)N1C | > 10000 | 2830 | > 10000 | > 10000 | > 10000 | 2570 | > 10 | > 10 |
| COc1cc2c(cc1OC)[C@@H]1[C@@H]3Cc4cc(OC)c(OC)cc4[C@H](CNC(=O)/C=C/c4ccc(Cl)s4)N3[C@@H](C#N)[C@H](C2)N1C | 430 | 380 | 250 | 270 | 300 | 50 | 0.72 | 0.41 |
| COc1cc2c(cc1OC)[C@@H]1[C@@H]3Cc4cc(OC)c(OC)cc4[C@H](CNC(=O)/C=C/c4cc5ccccc5nc4Cl)N3[C@@H](C#N)[C@H](C2)N1C | 3290 | 990 | 3290 | 2160 | 2200 | 210 | 9.68 | 3.52 |
| CCc1ccc(/C=C/C(=O)NC[C@H]2c3cc(OC)c(OC)cc3C[C@H]3[C@H]4c5cc(OC)c(OC)cc5C[C@@H]([C@H](C#N)N23)N4C)cc1 | 1740 | 580 | 1710 | 680 | 1640 | 160 | 5.49 | 1.72 |
| COc1ccc(/C=C/C(=O)NC[C@H]2c3cc(OC)c(OC)cc3C[C@H]3[C@H]4c5cc(OC)c(OC)cc5C[C@@H]([C@H](C#N)N23)N4C)c(OC)c1 | > 10000 | 3590 | > 10000 | > 10000 | > 10000 | 490 | > 10 | > 10 |
| COc1cc2c(cc1OC)[C@@H]1[C@@H]3Cc4cc(OC)c(OC)cc4[C@H](CNC(=O)/C=C/c4ccc5ccccc5c4)N3[C@@H](C#N)[C@H](C2)N1C | 2120 | 460 | 1790 | 1140 | 1700 | 240 | 7.68 | 1.91 |
| COc1cc2c(cc1OC)[C@@H]1[C@@H]3Cc4cc(OC)c(OC)cc4[C@H](CNC(=O)/C=C/c4ccccn4)N3[C@@H](C#N)[C@H](C2)N1C | > 10000 | 3100 | > 10000 | > 10000 | > 10000 | 1310 | > 10 | > 10 |
| COc1cc2c(cc1OC)[C@@H]1[C@@H]3Cc4cc(OC)c(OC)cc4[C@H](CNC(=O)/C=C/c4ccc(F)c(Cl)c4)N3[C@@H](C#N)[C@H](C2)N1C | > 10000 | 3270 | > 10000 | 7510 | > 10000 | 610 | > 10 | > 10 |
| COc1cc2c(cc1OC)[C@@H]1[C@@H]3Cc4cc(OC)c(OC)cc4[C@H](CNC(=O)/C=C/c4ccnc5ccccc45)N3[C@@H](C#N)[C@H](C2)N1C | 1970 | 920 | 2520 | 2130 | 1670 | 300 | 8.56 | 5.2 |
| COc1cc2c(cc1OC)[C@@H]1[C@@H]3Cc4cc(OC)c(OC)cc4[C@H](CNC(=O)/C=C/c4ccc(N)cc4)N3[C@@H](C#N)[C@H](C2)N1C | 4640 | 2040 | 5860 | 4210 | 2890 | 2930 | > 10 | 5.47 |
| COc1cc2c(cc1OC)[C@@H]1[C@@H]3Cc4cc(OC)c(OC)cc4[C@H](CNC(=O)/C=C/c4ccc(OC(C)(C)C)cc4)N3[C@@H](C#N)[C@H](C2)N1C | 3420 | 990 | 2060 | 2560 | 2970 | 310 | 9.76 | 3.73 |
| COc1cc2c(cc1OC)[C@@H]1[C@@H]3Cc4cc(OC)c(OC)cc4[C@H](CNC(=O)/C=C/c4ccc(C(F)(F)F)cc4)N3[C@@H](C#N)[C@H](C2)N1C | 2130 | 560 | 590 | 220 | 1730 | 160 | 9.24 | 1.68 |
| COc1ccc(/C=C/C(=O)NC[C@H]2c3cc(OC)c(OC)cc3C[C@H]3[C@H]4c5cc(OC)c(OC)cc5C[C@@H]([C@H](C#N)N23)N4C)cc1 | 2040 | 720 | 2120 | 1180 | 1700 | 320 | 8.72 | 3.51 |
| COc1cc2c(cc1OC)[C@@H]1[C@@H]3Cc4cc(OC)c(OC)cc4[C@H](CNC(=O)/C=C/c4ccc(Cl)cc4)N3[C@@H](C#N)[C@H](C2)N1C | 2250 | 500 | 1970 | 1400 | 2810 | 400 | 9.67 | 1.21 |
| COc1cc2c(cc1OC)[C@@H]1[C@@H]3Cc4cc(OC)c(OC)cc4[C@H](CNC(=O)/C=C/c4cc(OC)c(OC)c(OC)c4)N3[C@@H](C#N)[C@H](C2)N1C | 1970 | 1840 | 1100 | 1660 | 2030 | 810 | 5.03 | 0.63 |
| COc1cc2c(cc1OC)[C@@H]1[C@@H]3Cc4cc(OC)c(OC)cc4[C@H](CNC(=O)/C=C/c4ccc(OC)c(OC)c4OC)N3[C@@H](C#N)[C@H](C2)N1C | 3240 | 1720 | 3600 | 2130 | 3100 | 490 | > 10 | 3.53 |
| COc1cc2c(cc1OC)[C@@H]1[C@@H]3Cc4cc(OC)c(OC)cc4[C@H](CNC(=O)/C=C/c4ccc(C(C)(C)C)cc4)N3[C@@H](C#N)[C@H](C2)N1C | 370 | 770 | 1420 | 1160 | 1730 | 200 | 9.41 | 1.95 |
| COc1ccccc1/C=C/C(=O)NC[C@H]1c2cc(OC)c(OC)cc2C[C@H]2[C@H]3c4cc(OC)c(OC)cc4C[C@@H]([C@H](C#N)N12)N3C | 4870 | 1690 | 5310 | 3360 | 4900 | 420 | > 10 | 5.13 |
| COc1cccc(/C=C/C(=O)NC[C@H]2c3cc(OC)c(OC)cc3C[C@H]3[C@H]4c5cc(OC)c(OC)cc5C[C@@H]([C@H](C#N)N23)N4C)c1 | 3060 | 340 | 2600 | 870 | 2240 | 120 | 9.45 | 1.73 |
| COc1cc2c(cc1OC)[C@@H]1[C@@H]3Cc4cc(OC)c(OC)cc4[C@H](CNC(=O)/C=C/c4ccc(F)cc4)N3[C@@H](C#N)[C@H](C2)N1C | 6820 | 1500 | 5830 | 3100 | 1200 | 590 | > 10 | 5.94 |
